Test results from ChEMBL document CHEMBL4038344, “Novel Diarylurea Based Allosteric Modulators of the Cannabinoid CB1 Receptor: Evaluation of Importance of 6-Pyrrolidinylpyridinyl Substitution” (J Med Chem, 2017).
Calls of active or inactive are those of the source. No cut-off for these calls is given here.

Tests used:
Liver [1] = test: (§1) Half life in rat liver microsomes in presence of NADPH by LC-MS/MS analysis; type: ADME, microsome; details: microsomes
How it was run: (§2)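 Compound was incubated at 37 °C with rat liver microsomes (0.5 mg/mL protein) in 100 mM potassium phosphate, pH 7.4, with 1 mM NADPH. Samples were taken at 0, 5, 15, 30 and 45 min and quenched 1:1 with ice-cold stop solution containing labetalol. Half-life and clearance are mean ± SD of two independent experiments.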

Cannabinoid receptor 2 [2] = biological target: T1, Cannabinoid receptor 2 (Homo sapiens, UniProt P34972); test: (§3) Antagonist activity at human CB2 receptor expressed in CHO cells co-expressing Galpha16 assessed as inhibition of CP55,940-induced calcium mobilization preincubated for 15 mins followed by CP55,490 addition measured at 1 sec interval for 90 secs by calcium-5 dye based FLIPR assay; type: functional, cell-based
T1 sequence (P34972 whole entry): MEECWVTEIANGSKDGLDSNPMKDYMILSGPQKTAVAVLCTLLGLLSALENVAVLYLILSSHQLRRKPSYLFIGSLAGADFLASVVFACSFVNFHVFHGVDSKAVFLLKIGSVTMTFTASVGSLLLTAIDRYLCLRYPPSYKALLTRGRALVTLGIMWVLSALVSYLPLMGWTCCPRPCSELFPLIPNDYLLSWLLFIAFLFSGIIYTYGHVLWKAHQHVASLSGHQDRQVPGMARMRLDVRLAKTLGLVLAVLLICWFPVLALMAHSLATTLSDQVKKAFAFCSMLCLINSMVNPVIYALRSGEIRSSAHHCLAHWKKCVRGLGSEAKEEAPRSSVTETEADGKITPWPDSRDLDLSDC

[3] = biological target: Cannabinoid receptor 1 (Mus musculus) (UniProt P47746); test: PAM antagonist activity at CB1 receptor in CD-1 mouse cerebellar membranes assessed as inhibition of CP55,940-induced [35S]GTPgammaS binding after 60 mins; details: Cerebellum, Membrane
Sequence of Cannabinoid receptor 1 (Mus musculus) (P47746 whole entry, looked up): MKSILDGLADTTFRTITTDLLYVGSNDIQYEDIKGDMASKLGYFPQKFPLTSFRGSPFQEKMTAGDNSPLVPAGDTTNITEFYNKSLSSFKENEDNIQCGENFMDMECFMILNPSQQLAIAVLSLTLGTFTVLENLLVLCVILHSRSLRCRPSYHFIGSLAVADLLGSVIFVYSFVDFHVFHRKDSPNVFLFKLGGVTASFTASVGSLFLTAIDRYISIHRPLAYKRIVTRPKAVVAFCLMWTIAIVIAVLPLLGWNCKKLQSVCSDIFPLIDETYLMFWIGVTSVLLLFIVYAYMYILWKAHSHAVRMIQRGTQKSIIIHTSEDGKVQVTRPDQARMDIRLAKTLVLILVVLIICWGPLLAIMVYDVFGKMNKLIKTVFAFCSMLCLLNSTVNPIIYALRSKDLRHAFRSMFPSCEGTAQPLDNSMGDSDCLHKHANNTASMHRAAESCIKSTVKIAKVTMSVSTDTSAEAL

Liver [4] = test: Clearance in rat liver microsomes in presence of NADPH by LC-MS/MS analysis; type: ADME, microsome; how it was run: as §2
Cannabinoid receptor 1 [5] = biological target: T2, Cannabinoid receptor 1 (Homo sapiens, UniProt P21554); test: PAM antagonist activity at human CB1 receptor expressed in CHO cells co-expressing Galpha16 assessed as inhibition of CP55,940-induced calcium mobilization up to 100 nM preincubated for 15 mins followed by CP55,490 addition measured at 1 sec interval for 90 secs by calcium-5 dye based FLIPR assay; type: functional, cell-based
T2 sequence (P21554 whole entry): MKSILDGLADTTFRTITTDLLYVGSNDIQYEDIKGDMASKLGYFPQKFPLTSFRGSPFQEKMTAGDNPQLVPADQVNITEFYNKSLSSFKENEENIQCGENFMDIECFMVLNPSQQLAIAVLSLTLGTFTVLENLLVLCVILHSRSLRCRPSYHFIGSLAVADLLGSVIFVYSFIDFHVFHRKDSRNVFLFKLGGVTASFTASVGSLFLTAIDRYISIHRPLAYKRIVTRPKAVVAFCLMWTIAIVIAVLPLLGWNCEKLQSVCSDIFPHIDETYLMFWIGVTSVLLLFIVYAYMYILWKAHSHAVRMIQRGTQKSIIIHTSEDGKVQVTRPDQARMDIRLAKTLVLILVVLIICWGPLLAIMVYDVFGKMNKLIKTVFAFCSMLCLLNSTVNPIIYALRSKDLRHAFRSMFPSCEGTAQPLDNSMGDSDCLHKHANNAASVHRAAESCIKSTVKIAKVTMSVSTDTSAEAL

Rattus norvegicus [6] = test: Reduction in cocaine-induced reinstatement of cocaine seeking behavior in Sprague-Dawley rat at 10 mg/kg pretreated for 10 mins followed by cocaine treatment on day following last extinction session; type: functional, organism-based
How it was run: (§4)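 Adult male Sprague-Dawley rats (280-300 g) with jugular catheters self-administered cocaine (0.75 mg/kg/infusion, FR1 rising to FR5) in 2-hr daily sessions for 14 days, followed by extinction. On the day after the last extinction session, compound was given 10 min before a cocaine prime (10 mg/kg i.p.). Active lever presses were counted over the 2-hr reinstatement session.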

[7] = biological target: Cannabinoid receptor 1 (Mus musculus) (UniProt P47746); test: PAM antagonist activity at CB1 receptor in CD-1 mouse cerebellar membranes assessed as increase in [3H]CP55,940 binding after 90 mins relative to control; set-up: scale not given: the % may be the effect or the level left; details: Cerebellum, Membrane
Cannabinoid receptor 1 [8] = biological target: T2, Cannabinoid receptor 1; test: Agonist activity at human CB1 receptor expressed in CHO cells co-expressing Galpha16 assessed as increase in calcium mobilization at 10 uM measured at 1 sec interval for 90 secs by calcium-5 dye based FLIPR assay relative to CP55,940; type: cell-based; details: 0.025 h
Cannabinoid receptor 2 [9] = biological target: T1, Cannabinoid receptor 2; test: Agonist activity at human CB2 receptor expressed in CHO cells co-expressing Galpha16 assessed as increase in calcium mobilization at 10 uM measured at 1 sec interval for 90 secs by calcium-5 dye based FLIPR assay relative to CP55,940; type: functional, cell-based
How it was run: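 CB2 agonist screen in stable human CB2-CHO-RD-HGA16 cells. Cells were Calcium 5 dye-loaded for 45 min at 37 °C in HBSS/HEPES/probenecid buffer, pH 7.4, and pretreated with vehicle. FLIPR Tetra then added compound at a single concentration. Fluorescence (485/525 nm) was expressed as % of CP55,940 Emax.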

Cannabinoid receptor 2 [10] = biological target: T1, Cannabinoid receptor 2; test: as §3, with “mobilization at 10 uM” for “mobilization”, “assay relative to CP55,940” for “assay”; type: functional, cell-based
Cannabinoid receptor 1 [11] = biological target: Cannabinoid receptor 1 (Mus musculus, UniProt P47746); test: Allosteric modulation of CB1 receptor in CD-1 mouse cerebellar membranes assessed as inhibition of CP55,940-induced [35S]GTPgammaS binding after 60 mins; type: functional, cell membranes, Cerebellum, Membrane
Sequence of Cannabinoid receptor 1 (Mus musculus, UniProt P47746) (P47746 whole entry): as the sequence (P47746 whole entry, looked up) above
How it was run: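 They were preincubated 10 min with adenosine deaminase (3 U/ml) in buffer containing 1 mg/ml BSA, then incubated 60 min at 30 °C with 30 µM GDP, 0.1 nM [35S]GTPγS, 100 nM CP55,940 and compound (0.1% DMSO). Nonspecific binding was measured with 30 µM GTPγS. Read-out was filtration.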

[12] = as §1; type: ADME, microsome; details: liver microsomes; how it was run: as §2
Rattus norvegicus [13] = test: Reduction in cocaine-induced reinstatement of cocaine seeking behavior in Sprague-Dawley rat at 30 mg/kg pretreated for 10 mins followed by cocaine treatment on day following last extinction session; type: functional, organism-based; how it was run: as §4
Cannabinoid receptor 1 [14] = biological target: Cannabinoid receptor 1 (Rattus norvegicus, UniProt P20272); test: Allosteric modulation of CB1 receptor in rat cerebellar membranes assessed as inhibition of CP55,940-induced [35S]GTPgammaS binding; type: functional, cell membranes, Cerebellum, Membrane
Sequence of Cannabinoid receptor 1 (Rattus norvegicus, UniProt P20272) (P20272 whole entry): as the sequence (P47746 whole entry, looked up) above, with D95E counted along it

Row | Emax at 10 µM (Cannabinoid receptor 1 [8]) [%] | Emax (Cannabinoid receptor 2 [9]) [%] | Imax (Cannabinoid receptor 2 [10]) [%] | Compound | also measured
1 | 9 | < 10 |  | O=C(Nc1ccc(Cl)cc1)Nc1cccc(-c2ccc(F)cc2)c1 | t1/2 (Liver [1]): > 300 min; IC50 (Cannabinoid receptor 2 [2]): > 10 µM; inhibition [3]: Dose-dependent effect; CLH (Liver [4]): < 4.6 µL/min/mg; inhibition (Cannabinoid receptor 1 [5]): Active; Activity (Rattus norvegicus [6]): Active; Activity [7]: 215%
2 | 6 | < 10 |  | Cc1ccccc1-c1cccc(NC(=O)Nc2ccc(Cl)cc2)c1 | IC50 (Cannabinoid receptor 2 [2]): > 10 µM
3 | 16 | < 10 | < 50 | O=C(Nc1ccc(Cl)cc1)Nc1cccc(-c2cc(Cl)cc(Cl)c2)c1 | 
4 | 13 | < 10 | < 50 | O=C(Nc1ccc(Cl)cc1)Nc1cccc(-c2ccc(C(=O)c3ccccc3)cc2)c1 | 
5 | 10 | < 10 | < 50 | O=C(Nc1ccc(Cl)cc1)Nc1cccc(-c2ccc3c(c2)OCO3)c1 | 
6 | 9 | < 10 | < 50 | O=C(Nc1ccc(Cl)cc1)Nc1cccc(-c2ccc(F)cc2F)c1 | 
7 | 10 | < 10 | < 50 | O=C(Nc1ccc(Cl)cc1)Nc1cccc(-c2cccc(O)c2)c1 | 
8 | 1 | < 10 | < 50 | O=C(Nc1ccc(Cl)cc1)Nc1cccc(-c2cccc(-c3ccccc3)c2)c1 | 
9 | 9 | < 10 | < 50 | O=C(Nc1ccc(Cl)cc1)Nc1cccc(-c2ccccn2)c1 | 
10 | 23 | < 10 | < 50 | COc1cc(-c2cccc(NC(=O)Nc3ccc(Cl)cc3)c2)ccn1 | 
11 | 2 | < 10 | < 50 | COc1cccc(-c2cccc(NC(=O)Nc3ccc(Cl)cc3)c2)n1 | 
12 | 3 | < 10 |  | O=C(Nc1ccc(Cl)cc1)Nc1cccc(-c2cnc3ccccc3c2)c1 | IC50 (Cannabinoid receptor 2 [2]): 4.1 µM
13 | 15 | < 10 | < 50 | O=C(Nc1ccc(Cl)cc1)Nc1cccc(-c2ccncc2)c1 | t1/2 (Liver [1]): 41.9 min; CLH (Liver [4]): 33.1 µL/min/mg
14 | 21 | < 10 | < 50 | O=C(Nc1ccc(Cl)cc1)Nc1cccc(-c2ccc(Cl)cc2)c1 | 
15 | 10 | < 10 | < 50 | CC(C)(C)c1cc(-c2cccc(NC(=O)Nc3ccc(Cl)cc3)c2)cc(C(C)(C)C)c1 | 
16 | 5 | < 10 | < 50 | O=C(Nc1ccc(Cl)cc1)Nc1cccc(-c2ccccc2)c1 | 
17 | 5 | < 10 | < 50 | O=C(Nc1ccc(Cl)cc1)Nc1cccc(-c2ccc3ccccc3n2)c1 | 
18 | 0 | < 10 | < 50 | O=C(Nc1ccc(Cl)cc1)Nc1cccc(-c2ccc3c(c2)Cc2ccccc2-3)c1 | 
19 | 3 | < 10 | < 50 | Cc1ccnc(-c2cccc(NC(=O)Nc3ccc(Cl)cc3)c2)c1 | 
20 | 1 | < 10 | < 50 | O=C(Nc1ccc(Cl)cc1)Nc1cccc(-c2ccc3occc3c2)c1 | 
21 | 20 | < 10 |  | O=C(Nc1ccc(Cl)cc1)Nc1cccc(-c2ccc(Cl)c(Cl)c2)c1 | IC50 (Cannabinoid receptor 2 [2]): > 10 µM
22 | 9 | < 10 |  | O=C(Nc1ccc(Cl)cc1)Nc1cccc(-c2cncnc2)c1 | IC50 (Cannabinoid receptor 2 [2]): 3.4 µM
23 | 4 | < 10 | < 50 | CC(C)(C)c1ccc(-c2cccc(NC(=O)Nc3ccc(Cl)cc3)c2)cc1 | 
24 | 34 | < 10 | < 50 | O=C(Nc1ccc(Cl)cc1)Nc1cccc(-c2cccnc2)c1 | 
25 | 0 | < 10 | < 50 | O=C(Nc1ccc(Cl)cc1)Nc1cccc(-c2ccc(-c3ccccc3)cc2)c1 | IC50 (Cannabinoid receptor 1 [11]): > 10 µM
26 |  | < 10 | < 50 | Cc1cccc(-c2cccc(NC(=O)Nc3ccc(Cl)cc3)c2)c1 | 
27 | 7 | < 10 | < 50 | O=C(Nc1ccc(Cl)cc1)Nc1cccc(-c2ccc3ccccc3c2)c1 | 
28 | 17 | < 10 | < 50 | O=C(Nc1ccc(Cl)cc1)Nc1cccc(-c2c(Cl)cccc2Cl)c1 | 
29 | 13 | < 10 | < 50 | COc1cccc(-c2cccc(NC(=O)Nc3ccc(Cl)cc3)c2)c1 | 

Row | Compound | Emax at 10 µM (Cannabinoid receptor 1 [8]) [%] | Emax (Cannabinoid receptor 2 [9]) [%] | Imax (Cannabinoid receptor 2 [10]) [%] | also measured
30 | CC(C)Oc1cccc(-c2cccc(NC(=O)Nc3ccc(Cl)cc3)c2)c1 |  | < 10 | < 50 | 
31 | O=C(Nc1ccc(Cl)cc1)Nc1cccc(-c2cccc([N+](=O)[O-])c2)c1 | 17 | < 10 |  | IC50 (Cannabinoid receptor 2 [2]): > 10 µM
32 | O=C(Nc1ccc(Cl)cc1)Nc1cccc(-c2cccc(N3CCCC3)n2)c1 | 28 | < 10 |  | half-life [12]: 13 to 13.4 min; IC50 (Cannabinoid receptor 2 [2]): > 10 µM; CLH (Liver [4]): 113.7 µL/min/mg; Activity (Rattus norvegicus [13]): Active; IC50 (Cannabinoid receptor 1 [14]): 0.042 to 0.074 µM
